{"source": "ChEMBL document CHEMBL4359878", "about": "“Discovery of 4-piperazinyl-2-aminopyrimidine derivatives as dual inhibitors of JAK2 and FLT3” (Eur J Med Chem, 2019)", "key": {"[1]": {"target": "T1, Tyrosine-protein kinase JAK2 (Homo sapiens, UniProt O60674)", "T1 sequence (O60674 whole entry, the tested form may be a part)": "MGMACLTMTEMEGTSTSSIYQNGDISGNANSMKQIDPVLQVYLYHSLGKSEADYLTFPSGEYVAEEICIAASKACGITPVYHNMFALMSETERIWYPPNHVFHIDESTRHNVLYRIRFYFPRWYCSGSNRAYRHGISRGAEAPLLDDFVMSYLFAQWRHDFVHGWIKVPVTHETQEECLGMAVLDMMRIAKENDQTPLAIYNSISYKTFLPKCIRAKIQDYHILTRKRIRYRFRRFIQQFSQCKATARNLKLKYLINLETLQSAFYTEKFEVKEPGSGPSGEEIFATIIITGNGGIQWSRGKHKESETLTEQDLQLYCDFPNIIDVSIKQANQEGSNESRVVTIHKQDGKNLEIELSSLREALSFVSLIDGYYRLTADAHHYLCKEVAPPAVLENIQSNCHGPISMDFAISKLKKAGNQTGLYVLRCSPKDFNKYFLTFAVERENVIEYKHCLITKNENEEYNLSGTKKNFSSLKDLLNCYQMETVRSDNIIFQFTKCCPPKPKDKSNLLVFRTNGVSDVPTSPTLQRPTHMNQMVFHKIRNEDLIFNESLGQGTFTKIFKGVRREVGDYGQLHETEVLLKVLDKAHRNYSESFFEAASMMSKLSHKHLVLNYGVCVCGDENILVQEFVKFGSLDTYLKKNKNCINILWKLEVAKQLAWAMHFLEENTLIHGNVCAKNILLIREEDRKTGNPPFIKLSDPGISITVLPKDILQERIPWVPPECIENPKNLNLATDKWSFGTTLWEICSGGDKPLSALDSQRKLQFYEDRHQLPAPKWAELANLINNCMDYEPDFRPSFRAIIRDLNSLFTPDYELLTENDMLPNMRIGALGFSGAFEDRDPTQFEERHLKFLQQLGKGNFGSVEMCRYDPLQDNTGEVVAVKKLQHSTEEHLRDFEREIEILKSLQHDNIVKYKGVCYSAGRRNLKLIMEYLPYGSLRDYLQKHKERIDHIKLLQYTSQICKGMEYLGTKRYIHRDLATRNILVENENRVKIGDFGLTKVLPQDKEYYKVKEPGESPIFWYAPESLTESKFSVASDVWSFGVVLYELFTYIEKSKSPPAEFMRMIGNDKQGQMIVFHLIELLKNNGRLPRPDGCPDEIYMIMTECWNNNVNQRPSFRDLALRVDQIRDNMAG", "assay": "Inhibition of N-terminal His-tagged human JAK2 catalytic domain (826 to 1132 resiudes) expressed in baculovirus expression system at 100 nM using FAM-labeled peptide as substrate preincubated for 10 mins followed by substrate addition measured after 1 hr in presence of ATP by mobility shift assay relative to control", "summary_of_the_method": "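Single-concentration (100 nM) percent inhibition in the mobility-shift JAK2 assay. Enzyme was preincubated with compound for 10 min at room temperature in HEPES pH 7.5/Brij-35 buffer. FAM-peptide and ATP were then added and the reaction run for 1 h at 28 °C before EDTA stop. Inhibition = (max−conversion)/(max−min)×100. Each compound was tested at least twice and the values averaged.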"}, "HL-60": {"test_system": "HL-60", "assay": "Antiproliferative activity against human HL60 cells assessed as growth inhibition after 72 hrs by CCK-8 assay", "format": "functional", "conditions": "HL-60, 72 h", "summary_of_the_method": "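CCK-8 viability readout. Cells were cultured in RPMI 1640 with 10% FBS and 1% penicillin/streptomycin and seeded at 3000 (HEL), 5000 (MV4-11) or 3000 (HL60) cells/well. Increasing compound concentrations were applied for 72 h, then CCK-8 was added for a further 3 h and absorbance read at 450 nm. Inhibition = (1−A_sample/A_control)×100, normalized to DMSO controls. Value is the mean of three independent measurements, obtained by curve fitting.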"}, "HEL [2]": {"test_system": "HEL", "assay": "Induction of cell cycle arrest in human HEL cells assessed as accumulation at G1 phase at 0.33 uM after 72 hrs by propidium iodide-staining based flow cytometry (reference value: 43.12%)", "format": "functional", "summary_of_the_method": "(§1)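 Subconfluent HEL cells were treated for 72 h at 0.33, 1.0, 3.0 or 9.0 μM, with untreated cells as control. Cultures were pulsed with 10 μM BrdU for 30 min at 37 °C before harvest, then PBS-washed, fixed in 70% ethanol and denatured in 2 M HCl. After neutralization, cells were stained with fluorescein anti-BrdU antibody and propidium iodide. DNA content was measured by flow cytometry with 488 nm excitation.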"}, "HEL [3]": {"test_system": "HEL", "assay": "Induction of cell cycle arrest in human HEL cells assessed as accumulation at S phase at 0.33 uM after 72 hrs by propidium iodide-staining based flow cytometry (reference value: 41.47%)", "format": "functional", "summary_of_the_method": "as §1"}, "HEL [4]": {"test_system": "HEL", "assay": "Induction of cell cycle arrest in human HEL cells assessed as accumulation at G2 phase at 0.33 uM after 72 hrs by propidium iodide-staining based flow cytometry (reference value: 15.10%)", "format": "functional", "summary_of_the_method": "as §1"}, "HEL [5]": {"test_system": "HEL", "assay": "Induction of cell cycle arrest in human HEL cells assessed as accumulation at G1 phase at 1 uM after 72 hrs by propidium iodide-staining based flow cytometry (reference value: 43.12%)", "format": "functional", "summary_of_the_method": "as §1"}, "HEL [6]": {"test_system": "HEL", "assay": "Induction of cell cycle arrest in human HEL cells assessed as accumulation at S phase at 3 uM after 72 hrs by propidium iodide-staining based flow cytometry (reference value: 41.47%)", "format": "functional", "summary_of_the_method": "as §1"}, "HEL [7]": {"test_system": "HEL", "assay": "Induction of cell cycle arrest in human HEL cells assessed as accumulation at G2 phase at 3 uM after 72 hrs by propidium iodide-staining based flow cytometry (reference value: 15.10%)", "format": "functional", "summary_of_the_method": "as §1"}, "HEL [8]": {"test_system": "HEL", "assay": "Induction of cell cycle arrest in human HEL cells assessed as accumulation at G1 phase at 9 uM after 72 hrs by propidium iodide-staining based flow cytometry (reference value: 43.12%)", "format": "functional", "summary_of_the_method": "as §1"}, "HEL [9]": {"test_system": "HEL", "assay": "Induction of cell cycle arrest in human HEL cells assessed as accumulation at S phase at 9 uM after 72 hrs by propidium iodide-staining based flow cytometry (reference value: 41.47%)", "format": "functional", "summary_of_the_method": "as §1"}, "HEL [10]": {"test_system": "HEL", "assay": "Induction of cell cycle arrest in human HEL cells assessed as accumulation at G2 phase at 9 uM after 72 hrs by propidium iodide-staining based flow cytometry (reference value: 15.10%)", "format": "functional", "summary_of_the_method": "as §1"}, "HEL [11]": {"test_system": "HEL", "assay": "Induction of cell cycle arrest in human HEL cells assessed as accumulation of cells at G1/S phase after 72 hrs by propidium iodide-staining based flow cytometry", "format": "functional", "summary_of_the_method": "as §1"}, "HEL [12]": {"test_system": "HEL", "assay": "Induction of apoptosis in human HEL cells after 72 hrs by FITC-annexin V/propidium iodide-double staining based flow cytometry", "format": "functional, cell-based"}, "HEL [13]": {"test_system": "HEL", "assay": "Induction of apoptosis in human HEL cells assessed as early apoptotic cells at 0.33 uM after 72 hrs by FITC-annexin V/propidium iodide-double staining based flow cytometry (reference value: 2.23%)", "format": "functional"}, "HEL [14]": {"test_system": "HEL", "assay": "Induction of apoptosis in human HEL cells assessed as late apoptotic cells at 0.33 uM after 72 hrs by FITC-annexin V/propidium iodide-double staining based flow cytometry (reference value: 1.63%)", "format": "functional"}, "HEL [15]": {"test_system": "HEL", "assay": "Induction of apoptosis in human HEL cells assessed as necrotic cells at 0.33 uM after 72 hrs by FITC-annexin V/propidium iodide-double staining based flow cytometry (reference value: 2.40%)", "format": "functional"}, "HEL [16]": {"test_system": "HEL", "assay": "Induction of apoptosis in human HEL cells assessed as viable cells at 1 uM after 72 hrs by FITC-annexin V/propidium iodide-double staining based flow cytometry (reference value: 93.77%)", "format": "functional", "conditions": "read-out: Activity"}, "HEL [17]": {"test_system": "HEL", "assay": "Induction of apoptosis in human HEL cells assessed as early apoptotic cells at 1 uM after 72 hrs by FITC-annexin V/propidium iodide-double staining based flow cytometry (reference value: 2.23%)", "format": "functional"}, "HEL [18]": {"test_system": "HEL", "assay": "Induction of apoptosis in human HEL cells assessed as early apoptotic cells at 3 uM after 72 hrs by FITC-annexin V/propidium iodide-double staining based flow cytometry (reference value: 2.23%)", "format": "functional"}, "HEL [19]": {"test_system": "HEL", "assay": "Induction of apoptosis in human HEL cells assessed as necrotic cells at 3 uM after 72 hrs by FITC-annexin V/propidium iodide-double staining based flow cytometry (reference value: 2.40%)", "format": "functional"}, "HEL [20]": {"test_system": "HEL", "assay": "Induction of apoptosis in human HEL cells assessed as viable cells at 9 uM after 72 hrs by FITC-annexin V/propidium iodide-double staining based flow cytometry (reference value: 93.77%)", "format": "functional", "conditions": "read-out: Activity"}, "HEL [21]": {"test_system": "HEL", "assay": "Induction of apoptosis in human HEL cells assessed as early apoptotic cells at 9 uM after 72 hrs by FITC-annexin V/propidium iodide-double staining based flow cytometry (reference value: 2.23%)", "format": "functional"}, "HEL [22]": {"test_system": "HEL", "assay": "Induction of apoptosis in human HEL cells assessed as late apoptotic cells at 9 uM after 72 hrs by FITC-annexin V/propidium iodide-double staining based flow cytometry (reference value: 1.63%)", "format": "functional"}, "HEL [23]": {"test_system": "HEL", "assay": "Induction of apoptosis in human HEL cells assessed as necrotic cells at 9 uM after 72 hrs by FITC-annexin V/propidium iodide-double staining based flow cytometry (reference value: 2.40%)", "format": "functional"}, "[24]": {"target": "T1, Tyrosine-protein kinase JAK2", "assay": "Inhibition of N-terminal His-tagged human JAK2 catalytic domain (826 to 1132 resiudes) expressed in baculovirus expression system using FAM-labeled peptide as substrate preincubated for 10 mins followed by substrate addition measured after 1 hr in presence of ATP by mobility shift assay", "summary_of_the_method": "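Caliper mobility-shift assay with recombinant kinase in 50 mM HEPES pH 7.5, 0.0015% Brij-35. Compound was diluted from DMSO and preincubated with enzyme for 10 min at room temperature. FAM-labeled peptide plus ATP was then added and the reaction run for 1 h at 28 °C. It was stopped with an EDTA (50 mM) buffer. Conversion gave percent inhibition relative to max/min controls, and IC50 came from a four-parameter Hill fit. Duplicate wells were used.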"}, "[25]": {"target": "Receptor-type tyrosine-protein kinase FLT3 (Homo sapiens) (UniProt P36888)", "sequence (P36888 whole entry)": "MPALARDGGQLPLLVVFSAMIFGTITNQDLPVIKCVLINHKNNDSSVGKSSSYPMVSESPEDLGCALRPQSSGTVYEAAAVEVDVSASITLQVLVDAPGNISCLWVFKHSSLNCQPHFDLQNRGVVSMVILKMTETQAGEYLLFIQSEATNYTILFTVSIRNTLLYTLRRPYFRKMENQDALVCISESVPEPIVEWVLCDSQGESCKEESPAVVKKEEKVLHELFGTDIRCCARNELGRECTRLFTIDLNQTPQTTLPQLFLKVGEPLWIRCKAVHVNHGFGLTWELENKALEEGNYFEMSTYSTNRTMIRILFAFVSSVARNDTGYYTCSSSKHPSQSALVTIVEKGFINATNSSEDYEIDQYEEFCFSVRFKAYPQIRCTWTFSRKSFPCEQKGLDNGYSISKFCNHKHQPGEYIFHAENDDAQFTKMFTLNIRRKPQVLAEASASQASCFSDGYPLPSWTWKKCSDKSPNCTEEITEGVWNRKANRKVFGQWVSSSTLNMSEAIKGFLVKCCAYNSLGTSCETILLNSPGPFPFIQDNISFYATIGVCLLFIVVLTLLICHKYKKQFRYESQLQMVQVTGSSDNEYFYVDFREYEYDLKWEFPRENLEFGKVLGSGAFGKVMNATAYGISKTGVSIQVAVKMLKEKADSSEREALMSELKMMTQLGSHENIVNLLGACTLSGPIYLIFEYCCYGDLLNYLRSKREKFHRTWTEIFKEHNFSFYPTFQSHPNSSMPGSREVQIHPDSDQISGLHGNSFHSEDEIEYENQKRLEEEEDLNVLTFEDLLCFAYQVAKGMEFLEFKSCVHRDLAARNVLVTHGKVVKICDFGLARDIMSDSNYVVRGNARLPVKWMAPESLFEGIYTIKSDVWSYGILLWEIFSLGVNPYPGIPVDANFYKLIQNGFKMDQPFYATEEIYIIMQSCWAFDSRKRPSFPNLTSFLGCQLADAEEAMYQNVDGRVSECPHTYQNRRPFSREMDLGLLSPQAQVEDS", "conditions": "at 100 nM"}}}
{"compound": "CC(=O)c1ccc(NC(=O)N2CCN(c3ccnc(Nc4ccc(N5CCOCC5)cc4)n3)CC2)cc1", "values": [{"measurement": "inhibition", "setting": "[1]", "value": 86.7, "unit": "%"}, {"measurement": "GI50", "setting": "HL-60", "value": 16.5, "unit": "µM"}, {"measurement": "Activity", "setting": "HEL [2]", "value": 54.07, "unit": "%"}, {"measurement": "Activity", "setting": "HEL [3]", "value": 38.62, "unit": "%"}, {"measurement": "Activity", "setting": "HEL [4]", "value": 7.31, "unit": "%"}, {"measurement": "Activity", "setting": "HEL [5]", "value": 61.44, "unit": "%"}, {"measurement": "Activity", "setting": "HEL [6]", "value": 22.24, "unit": "%"}, {"measurement": "Activity", "setting": "HEL [7]", "value": 5.91, "unit": "%"}, {"measurement": "Activity", "setting": "HEL [8]", "value": 78.05, "unit": "%"}, {"measurement": "Activity", "setting": "HEL [9]", "value": 19.26, "unit": "%"}, {"measurement": "Activity", "setting": "HEL [10]", "value": 2.07, "unit": "%"}, {"measurement": "Activity", "setting": "HEL [11]", "value": "Dose-dependent effect"}, {"measurement": "Activity", "setting": "HEL [12]", "value": "Dose-dependent effect"}, {"measurement": "Activity", "setting": "HEL [13]", "value": 4.07, "unit": "%"}, {"measurement": "Activity", "setting": "HEL [14]", "value": 4.3, "unit": "%"}, {"measurement": "Activity", "setting": "HEL [15]", "value": 3.3, "unit": "%"}, {"measurement": "viability at 1 µM", "setting": "HEL [16]", "value": 47.9, "unit": "%"}, {"measurement": "Activity", "setting": "HEL [17]", "value": 16.97, "unit": "%"}, {"measurement": "Activity", "setting": "HEL [18]", "value": 31.87, "unit": "%"}, {"measurement": "Activity", "setting": "HEL [19]", "value": 7, "unit": "%"}, {"measurement": "viability at 9 µM", "setting": "HEL [20]", "value": 24.3, "unit": "%"}, {"measurement": "Activity", "setting": "HEL [21]", "value": 35.53, "unit": "%"}, {"measurement": "Activity", "setting": "HEL [22]", "value": 30.4, "unit": "%"}, {"measurement": "Activity", "setting": "HEL [23]", "value": 9.77, "unit": "%"}, {"measurement": "IC50", "setting": "[24]", "value": 27, "unit": "nM"}, {"measurement": "inhibition", "setting": "[25]", "value": 80.7, "unit": "%"}]}
